One block for each compound: values may come before it.
Columns and labels:
Assay type in all cases: functional, cell-based
[1] = target: ATP-dependent translocase ABCB1 (Homo sapiens, UniProt P08183); experiment: TP_TRANSPORTER: drug resistance (vincristine) in MDR KB/V cells
How it was run: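 Fold reversal in KB/V cells from MTT vincristine IC50s measured with and without the reversing agent (5 or 10 μM). The ratio is defined as the vincristine IC50 […].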

KB 3-1 [2] = experiment: inhibitory concentration against human MDR KB/V cell line in presence of compound verapamil at 10 uM
How it was run: (§1)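 Vincristine cytotoxicity in P-gp-overexpressing MDR KB/V cells, alone or with a reversing agent at the stated level (5 or 10 μM). MTT colorimetric assay in 96-well plates measured cell survival. IC50 is the vincristine concentration (nM) that inhibited cell growth by 50%.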

KB 3-1 [3] = experiment: inhibitory concentration against human MDR KB/V cell line in presence of compound Taxinine at 10 uM; how it was run: as §1
KB 3-1 [4] = experiment: inhibitory concentration against human MDR KB/V cell line in presence of compound 9 at 5 uM; how it was run: as §1
KB 3-1 [5] = experiment: inhibitory concentration against human MDR KB/V cell line in presence of compound 9 at 10 uM; how it was run: as §1
KB 3-1 [6] = experiment: inhibitory concentration against human MDR KB/V cell line in presence of compound 8 at 5 uM; how it was run: as §1
KB 3-1 [7] = experiment: inhibitory concentration against human MDR KB/V cell line in presence of compound 8 at 10 uM; how it was run: as §1
KB 3-1 [8] = experiment: inhibitory concentration against human MDR KB/V cell line in presence of compound 10 at 10 uM; how it was run: as §1
KB 3-1 [9] = experiment: inhibitory concentration against human MDR KB/V cell line in presence of compound 10 at 5 uM; how it was run: as §1
KB 3-1 [10] = experiment: inhibitory concentration against human MDR KB/V cell line; how it was run: as §1

Chain of ATP-dependent translocase ABCB1 (P08183 whole entry): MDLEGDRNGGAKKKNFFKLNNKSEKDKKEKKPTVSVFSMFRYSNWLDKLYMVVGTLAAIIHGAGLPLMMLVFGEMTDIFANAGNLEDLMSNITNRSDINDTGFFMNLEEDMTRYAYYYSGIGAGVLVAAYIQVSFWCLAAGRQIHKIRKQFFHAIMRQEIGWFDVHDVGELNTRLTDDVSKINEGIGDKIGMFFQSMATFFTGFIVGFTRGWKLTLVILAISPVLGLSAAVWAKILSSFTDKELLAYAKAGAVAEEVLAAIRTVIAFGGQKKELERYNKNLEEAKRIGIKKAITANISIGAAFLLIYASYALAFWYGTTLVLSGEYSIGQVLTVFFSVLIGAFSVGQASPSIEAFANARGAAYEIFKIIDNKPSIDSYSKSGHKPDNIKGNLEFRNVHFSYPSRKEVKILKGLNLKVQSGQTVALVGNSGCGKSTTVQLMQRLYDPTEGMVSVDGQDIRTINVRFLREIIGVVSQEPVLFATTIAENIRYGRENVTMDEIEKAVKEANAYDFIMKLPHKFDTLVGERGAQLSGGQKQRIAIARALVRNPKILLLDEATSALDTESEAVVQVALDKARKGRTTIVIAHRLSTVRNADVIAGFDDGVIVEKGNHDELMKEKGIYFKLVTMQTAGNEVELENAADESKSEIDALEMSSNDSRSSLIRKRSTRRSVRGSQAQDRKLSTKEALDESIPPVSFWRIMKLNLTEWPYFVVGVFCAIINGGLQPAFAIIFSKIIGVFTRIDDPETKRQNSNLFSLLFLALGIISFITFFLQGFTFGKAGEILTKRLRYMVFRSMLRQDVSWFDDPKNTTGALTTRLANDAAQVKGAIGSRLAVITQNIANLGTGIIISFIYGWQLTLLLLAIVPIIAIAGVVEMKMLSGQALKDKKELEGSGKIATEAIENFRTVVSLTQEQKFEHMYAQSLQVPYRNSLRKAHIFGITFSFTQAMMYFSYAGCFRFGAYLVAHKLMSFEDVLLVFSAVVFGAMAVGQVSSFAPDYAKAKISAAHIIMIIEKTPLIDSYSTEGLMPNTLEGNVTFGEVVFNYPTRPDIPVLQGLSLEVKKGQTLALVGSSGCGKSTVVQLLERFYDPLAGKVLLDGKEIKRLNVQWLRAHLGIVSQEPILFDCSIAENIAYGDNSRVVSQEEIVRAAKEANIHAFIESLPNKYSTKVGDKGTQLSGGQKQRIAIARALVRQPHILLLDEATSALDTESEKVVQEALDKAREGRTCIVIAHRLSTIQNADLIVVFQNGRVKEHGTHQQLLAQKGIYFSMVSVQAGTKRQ

Activity [1]: inhibitor [+]
SMILES: C=C1[C@@H](OC(=O)CCc2ccccc2)CC[C@@]2(C)C[C@H](OC(C)=O)C3=C(C)C(=O)C[C@@H]([C@@H](OC(C)=O)[C@H]12)C3(C)C

SMILES: CC[C@]1(O)CC2CN(CCc3c([nH]c4ccccc34)[C@@](C(=O)OC)(c3cc4c(cc3OC)N(C=O)C3C45CCN4CC=C[C@@](CC)(C(OC(C)=O)[C@]3(O)C(=O)OC)[C@H]45)C2)C1.COc1ccc(CCN(C)CCCC(C#N)(c2ccc(OC)c(OC)c2)C(C)C)cc1OC (stereo not given in full)
IC50 (KB 3-1 [2]): 18.1 nM

SMILES: C=C1C2[C@H](C(C)=O)[C@@H]3CCC(=O)C(C)=C([C@@H](C(C)=O)[C@H](C(C)=O)[C@]2(C)CC[C@@H]1OC(=O)/C=C/c1ccccc1)C3(C)C.CC[C@]1(O)CC2CN(CCc3c([nH]c4ccccc34)[C@@](C(=O)OC)(c3cc4c(cc3OC)N(C=O)C3C45CCN4CC=C[C@@](CC)(C(OC(C)=O)[C@]3(O)C(=O)OC)[C@H]45)C2)C1 (stereo not given in full)
IC50 (KB 3-1 [3]): 124 nM

SMILES: C=C1[C@@H](OC(=O)CCc2ccccc2)CC[C@@]2(C)C[C@H](OC(C)=O)C3=C(C)C(=O)C[C@@H]([C@@H](OC(C)=O)[C@H]12)C3(C)C.CC[C@]1(O)CC2CN(CCc3c([nH]c4ccccc34)[C@@](C(=O)OC)(c3cc4c(cc3OC)N(C=O)C3C45CCN4CC=C[C@@](CC)(C(OC(C)=O)[C@]3(O)C(=O)OC)[C@H]45)C2)C1 (stereo not given in full)
IC50 (KB 3-1 [4]): 19.4 nM
IC50 (KB 3-1 [5]): 2.8 nM

SMILES: C=C1[C@@H](OC(=O)Cc2ccccc2)CC[C@@]2(C)C[C@H](OC(C)=O)C3=C(C)C(=O)C[C@@H]([C@@H](OC(C)=O)[C@H]12)C3(C)C.CC[C@]1(O)CC2CN(CCc3c([nH]c4ccccc34)[C@@](C(=O)OC)(c3cc4c(cc3OC)N(C=O)C3C45CCN4CC=C[C@@](CC)(C(OC(C)=O)[C@]3(O)C(=O)OC)[C@H]45)C2)C1 (stereo not given in full)
IC50 (KB 3-1 [6]): 218 nM
IC50 (KB 3-1 [7]): 7.3 nM

SMILES: C=C1[C@@H](OC(=O)Cc2cc(OC)ccc2OC)CC[C@@]2(C)C[C@H](OC(C)=O)C3=C(C)C(=O)C[C@@H]([C@@H](OC(C)=O)[C@H]12)C3(C)C.CC[C@]1(O)CC2CN(CCc3c([nH]c4ccccc34)[C@@](C(=O)OC)(c3cc4c(cc3OC)N(C=O)C3C45CCN4CC=C[C@@](CC)(C(OC(C)=O)[C@]3(O)C(=O)OC)[C@H]45)C2)C1 (stereo not given in full)
IC50 (KB 3-1 [8]): 8.93 nM
IC50 (KB 3-1 [9]): 325 nM

IC50 (KB 3-1 [10]): 1230 nM
SMILES: CC[C@]1(O)C[C@H]2CN(CCc3c([nH]c4ccccc34)[C@@](C(=O)OC)(c3cc4c(cc3OC)N(C=O)[C@H]3[C@@](O)(C(=O)OC)[C@H](OC(C)=O)[C@]5(CC)C=CCN6CC[C@]43[C@@H]65)C2)C1 [VINCRISTINE]

Reference: ChEMBL document CHEMBL1137855, “Synthesis and biological evaluation of taxinine analogues as orally active multidrug resistance reversal agents in cancer” (Bioorg Med Chem Lett, 2004)
